From ChEMBL document CHEMBL4382248, “Optimization of a 1,3,4-oxadiazole series for inhibition of Ca2+/calmodulin-stimulated activity of adenylyl cyclases 1 and 8 for the treatment of chronic pain” (Eur J Med Chem, 2019)

Assays:
Assay type in all cases: cell-based
[1] = biological target: Adenylate cyclase type 1 (Homo sapiens, UniProt Q08828); test: Inhibition of human AC1 expressed in HEK293 cells assessed as decrease in A23187-stimulated cAMP accumulation preincubated for 30 mins followed by A23187 stimulation and measured after 1 hr by fluorescence assay
Adenylate cyclase type 1, sequence (Q08828 whole entry): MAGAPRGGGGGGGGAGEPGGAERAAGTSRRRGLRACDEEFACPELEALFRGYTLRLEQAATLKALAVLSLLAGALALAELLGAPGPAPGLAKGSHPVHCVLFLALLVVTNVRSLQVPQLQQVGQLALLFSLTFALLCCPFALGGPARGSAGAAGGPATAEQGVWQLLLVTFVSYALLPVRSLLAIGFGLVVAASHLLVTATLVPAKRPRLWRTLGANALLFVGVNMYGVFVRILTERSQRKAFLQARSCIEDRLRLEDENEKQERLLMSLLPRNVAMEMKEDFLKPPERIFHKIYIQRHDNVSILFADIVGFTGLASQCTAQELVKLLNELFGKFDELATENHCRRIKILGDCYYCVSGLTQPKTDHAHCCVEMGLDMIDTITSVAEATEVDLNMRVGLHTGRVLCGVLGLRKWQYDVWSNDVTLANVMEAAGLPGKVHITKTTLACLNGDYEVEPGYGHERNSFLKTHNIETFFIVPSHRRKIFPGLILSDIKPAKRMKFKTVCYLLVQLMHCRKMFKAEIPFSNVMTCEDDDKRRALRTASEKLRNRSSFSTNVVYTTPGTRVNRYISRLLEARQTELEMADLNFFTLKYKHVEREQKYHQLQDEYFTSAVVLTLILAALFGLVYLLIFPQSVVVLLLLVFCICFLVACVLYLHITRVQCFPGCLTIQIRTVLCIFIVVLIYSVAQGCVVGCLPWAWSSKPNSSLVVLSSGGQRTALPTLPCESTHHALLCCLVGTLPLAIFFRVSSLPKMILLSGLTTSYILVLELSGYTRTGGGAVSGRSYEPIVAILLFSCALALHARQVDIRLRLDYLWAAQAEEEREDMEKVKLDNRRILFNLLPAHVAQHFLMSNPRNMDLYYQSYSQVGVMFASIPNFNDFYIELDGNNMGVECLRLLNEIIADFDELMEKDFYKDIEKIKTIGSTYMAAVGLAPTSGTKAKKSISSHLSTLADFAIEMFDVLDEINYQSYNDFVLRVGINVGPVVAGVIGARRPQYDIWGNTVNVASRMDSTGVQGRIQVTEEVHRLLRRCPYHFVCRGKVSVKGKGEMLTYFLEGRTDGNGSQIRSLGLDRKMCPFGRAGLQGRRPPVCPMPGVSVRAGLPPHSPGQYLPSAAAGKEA
Procedure, shortened: (§1)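 HEK cells stably expressing AC1 or AC8; Ca2+/calmodulin-stimulated cAMP accumulation measured. Dose-response curves began at 30 µM. […] Values are the mean and SEM of three independent experiments.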

[2] = biological target: Adenylate cyclase type 8 (Homo sapiens, UniProt P40145); test: Inhibition of human AC8 expressed in HEK293 cells assessed as decrease in A23187-stimulated cAMP accumulation at 30 uM preincubated for 30 mins followed by A23187 stimulation and measured after 1 hr by fluorescence assay relative to control; procedure, shortened: as §1
Adenylate cyclase type 8, sequence (P40145 whole entry): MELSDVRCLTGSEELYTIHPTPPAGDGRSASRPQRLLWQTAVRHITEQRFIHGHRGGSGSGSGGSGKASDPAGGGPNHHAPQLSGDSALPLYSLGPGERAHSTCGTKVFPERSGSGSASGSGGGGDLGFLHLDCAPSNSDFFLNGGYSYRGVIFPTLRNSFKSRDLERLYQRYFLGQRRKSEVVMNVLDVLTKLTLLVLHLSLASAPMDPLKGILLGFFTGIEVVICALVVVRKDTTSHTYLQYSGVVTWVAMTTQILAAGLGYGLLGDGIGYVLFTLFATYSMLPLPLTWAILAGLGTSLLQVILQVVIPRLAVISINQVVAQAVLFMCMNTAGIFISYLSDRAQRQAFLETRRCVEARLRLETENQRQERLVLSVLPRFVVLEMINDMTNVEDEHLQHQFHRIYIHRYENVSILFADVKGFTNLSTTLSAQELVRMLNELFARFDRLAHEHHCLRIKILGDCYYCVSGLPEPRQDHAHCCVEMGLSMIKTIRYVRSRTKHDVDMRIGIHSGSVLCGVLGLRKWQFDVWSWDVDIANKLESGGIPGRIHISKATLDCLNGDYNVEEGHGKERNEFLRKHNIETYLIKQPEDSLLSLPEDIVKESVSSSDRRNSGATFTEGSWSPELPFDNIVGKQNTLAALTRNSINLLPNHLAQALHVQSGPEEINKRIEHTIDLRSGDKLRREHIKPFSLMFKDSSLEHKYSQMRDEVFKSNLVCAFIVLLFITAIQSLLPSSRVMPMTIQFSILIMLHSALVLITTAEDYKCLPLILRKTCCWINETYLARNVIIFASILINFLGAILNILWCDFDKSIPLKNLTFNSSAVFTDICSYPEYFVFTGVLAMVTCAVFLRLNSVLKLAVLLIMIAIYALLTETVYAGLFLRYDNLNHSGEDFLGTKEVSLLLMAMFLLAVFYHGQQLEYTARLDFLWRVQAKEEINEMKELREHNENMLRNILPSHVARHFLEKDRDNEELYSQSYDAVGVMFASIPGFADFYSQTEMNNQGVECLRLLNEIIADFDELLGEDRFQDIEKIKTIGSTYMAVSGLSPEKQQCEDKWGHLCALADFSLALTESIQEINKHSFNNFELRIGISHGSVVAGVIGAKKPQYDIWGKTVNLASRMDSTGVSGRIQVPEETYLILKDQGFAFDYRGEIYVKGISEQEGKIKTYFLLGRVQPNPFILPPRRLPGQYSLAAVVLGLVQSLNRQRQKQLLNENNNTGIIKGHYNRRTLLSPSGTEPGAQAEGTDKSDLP

[3] = Cytotoxicity against HEK293 cells expressing human AC1 at 30 uM preincubated for 30 mins followed by A23187 stimulation and measured after 1 hr by CellTiter-Glo luminescent cell viability assay relative to control; conditions: HEK293 cells expressing human AC1, read-out: Activity
Procedure, shortened: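 Cytotoxicity in HEK lines stably expressing AC1 or AC8: single 30 µM dose, 90 min incubation. Viability was read by luminescent ATP reporter as % of DMSO-treated (100%) and Triton-X-treated (0%) controls.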

[4] = organism: Homo sapiens; test: Selectivity ratio of IC50 for human AC8 expressed in HEK293 cells to IC50 for human AC1 expressed in HEK293 cells
[5] = biological target: Adenylate cyclase type 2 (Homo sapiens) (UniProt Q08462); test: Inhibition of human AC2 expressed in HEK293 cells assessed as PMA-stimulated cAMP accumulation at 30 uM preincubated for 30 mins followed by PMA stimulation and measured after 1 hr by fluorescence assay relative to control; parameters: scale not given: the % may be the effect or the level left
Adenylate cyclase type 2 (Homo sapiens), sequence (Q08462 whole entry): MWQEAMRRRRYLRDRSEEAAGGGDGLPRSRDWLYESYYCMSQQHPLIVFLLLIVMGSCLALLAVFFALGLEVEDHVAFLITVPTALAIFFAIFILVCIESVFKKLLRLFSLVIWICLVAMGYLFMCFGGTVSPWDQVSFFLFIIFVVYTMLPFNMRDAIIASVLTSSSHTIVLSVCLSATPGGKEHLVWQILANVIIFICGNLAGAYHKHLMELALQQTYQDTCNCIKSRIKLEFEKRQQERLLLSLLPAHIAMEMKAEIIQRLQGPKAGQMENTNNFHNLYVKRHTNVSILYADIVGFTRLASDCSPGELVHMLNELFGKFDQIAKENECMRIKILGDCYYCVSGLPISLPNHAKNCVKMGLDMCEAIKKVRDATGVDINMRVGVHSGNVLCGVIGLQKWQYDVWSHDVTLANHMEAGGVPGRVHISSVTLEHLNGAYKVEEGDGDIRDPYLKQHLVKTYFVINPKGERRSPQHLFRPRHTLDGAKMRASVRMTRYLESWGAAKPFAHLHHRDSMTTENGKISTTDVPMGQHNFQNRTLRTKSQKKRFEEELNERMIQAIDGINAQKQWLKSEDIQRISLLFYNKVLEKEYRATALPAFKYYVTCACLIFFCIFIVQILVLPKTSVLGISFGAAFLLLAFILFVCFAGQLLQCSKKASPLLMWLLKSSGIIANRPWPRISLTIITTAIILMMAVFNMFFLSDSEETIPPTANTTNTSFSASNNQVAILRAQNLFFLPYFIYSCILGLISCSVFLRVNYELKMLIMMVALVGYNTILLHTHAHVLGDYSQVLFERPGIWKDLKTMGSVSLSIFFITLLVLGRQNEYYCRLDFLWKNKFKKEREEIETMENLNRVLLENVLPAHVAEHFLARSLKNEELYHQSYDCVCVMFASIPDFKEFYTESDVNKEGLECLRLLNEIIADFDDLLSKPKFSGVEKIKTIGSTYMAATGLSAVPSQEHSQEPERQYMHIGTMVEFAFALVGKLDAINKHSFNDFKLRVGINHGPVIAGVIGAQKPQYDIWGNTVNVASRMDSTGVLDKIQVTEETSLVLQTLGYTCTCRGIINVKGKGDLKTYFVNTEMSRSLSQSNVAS
Procedure, shortened: (§2)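 Group 2 AC2 (PKC-stimulated) or group 3 AC (forskolin-stimulated) cells were exposed to a single 30 µM dose (n = 3). cAMP activity was normalized to DMSO controls set as 100%.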

[6] = biological target: Adenylate cyclase type 5 (Homo sapiens) (UniProt O95622); test: Inhibition of human AC5 expressed in HEK293 cells assessed as forskolin-stimulated cAMP accumulation at 30 uM preincubated for 30 mins followed by forskolin stimulation and measured after 1 hr by fluorescence assay relative to control; parameters: scale not given: the % may be the effect or the level left; procedure, shortened: as §2
Adenylate cyclase type 5 (Homo sapiens), sequence (O95622 whole entry, looked up): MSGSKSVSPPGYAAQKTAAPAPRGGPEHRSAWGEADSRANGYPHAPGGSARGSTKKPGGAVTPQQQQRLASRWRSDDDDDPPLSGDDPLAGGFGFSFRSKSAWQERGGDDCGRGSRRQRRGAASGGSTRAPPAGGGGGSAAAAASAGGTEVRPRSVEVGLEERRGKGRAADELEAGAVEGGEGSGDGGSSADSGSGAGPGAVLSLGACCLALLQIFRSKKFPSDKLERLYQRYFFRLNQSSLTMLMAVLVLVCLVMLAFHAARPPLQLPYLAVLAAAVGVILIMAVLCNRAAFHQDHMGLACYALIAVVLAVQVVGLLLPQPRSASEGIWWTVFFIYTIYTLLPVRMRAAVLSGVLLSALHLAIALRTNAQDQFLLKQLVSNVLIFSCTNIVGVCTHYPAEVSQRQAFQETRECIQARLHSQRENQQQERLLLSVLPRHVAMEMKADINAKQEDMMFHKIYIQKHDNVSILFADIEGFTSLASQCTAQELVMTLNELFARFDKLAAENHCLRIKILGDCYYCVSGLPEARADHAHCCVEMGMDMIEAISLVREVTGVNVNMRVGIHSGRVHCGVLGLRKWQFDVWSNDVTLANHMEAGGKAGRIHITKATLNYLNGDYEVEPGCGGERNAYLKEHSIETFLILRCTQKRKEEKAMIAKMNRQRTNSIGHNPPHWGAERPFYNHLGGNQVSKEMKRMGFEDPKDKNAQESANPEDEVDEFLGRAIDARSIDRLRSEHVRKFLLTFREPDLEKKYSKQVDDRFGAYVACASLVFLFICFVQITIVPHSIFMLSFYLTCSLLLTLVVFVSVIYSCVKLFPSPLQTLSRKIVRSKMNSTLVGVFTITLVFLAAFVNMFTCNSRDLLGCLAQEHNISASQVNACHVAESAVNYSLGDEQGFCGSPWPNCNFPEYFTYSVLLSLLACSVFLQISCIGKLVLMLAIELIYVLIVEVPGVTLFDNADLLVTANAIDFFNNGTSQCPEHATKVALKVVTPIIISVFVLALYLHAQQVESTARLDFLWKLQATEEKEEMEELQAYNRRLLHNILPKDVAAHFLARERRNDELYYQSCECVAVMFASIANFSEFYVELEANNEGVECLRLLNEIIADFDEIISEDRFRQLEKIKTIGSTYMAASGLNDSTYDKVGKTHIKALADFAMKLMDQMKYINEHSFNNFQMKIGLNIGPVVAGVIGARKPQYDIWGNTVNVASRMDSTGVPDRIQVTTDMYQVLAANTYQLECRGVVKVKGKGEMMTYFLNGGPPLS

| Structure (SMILES) | IC50 [1] [µM] | inhibition [2] [%] | Activity [5] [%] | Activity [6] [%] | viability at 1 h, 30 µM [3] [%] | Ratio IC50 [4] |
| --- | --- | --- | --- | --- | --- | --- |
| Cc1ccc(C(=O)Nc2nnc(-c3ccc(F)cc3)o2)cc1 | – | 31 | 341 | 170 | 104 | > 3.6 |
| Cc1ccc(C(=O)Nc2nnc(-c3ccc4c(c3)CCCC4)o2)cc1C(F)(F)F | – | – | – | – | 115 | 0.5 |
| CC(C)Oc1ccc(C(=O)Nc2nnc(-c3ccc4c(c3)OCCO4)o2)cc1 | – | 39 | – | – | 160 | – |
| CCc1ccc(C(=O)Nc2nnc(-c3ccc4c(c3)CCCC4)o2)cc1 | – | – | – | – | 114 | 1.7 |
| O=C(Nc1nnc(-c2ccc(F)cc2)o1)c1cccc(C(F)(F)F)c1 | – | – | – | – | 108 | 5.8 |
| Cc1ccc(C(=O)Nc2nnc(C3CCCCC3)o2)cc1C | – | – | – | – | 112 | 5.4 |
| O=C(Nc1nnc(C2CCCCC2)o1)c1cccc(-c2ccccc2)c1 | – | – | – | – | 115 | 1 |
| CC(C)Oc1ccc(C(=O)Nc2nnc(-c3ccccc3)o2)cc1 | 5.4 | 43 | – | – | 101 | > 5.5 |
| CSc1cccc(C(=O)Nc2nnc(-c3ccc4c(c3)CCCC4)o2)c1 | – | – | – | – | 118 to 137 | 5.5 to 10 |
| O=C(Nc1nnc(-c2ccc3c(c2)CCCC3)o1)c1ccc(F)cc1 | – | – | – | – | 110 | 3.7 |
| O=C(Nc1nnc(-c2ccc(F)cc2)o1)c1ccc(-c2ccccc2)cc1 | – | – | – | – | 114 | 2.7 |
| Cc1ccc(C(=O)Nc2nnc(C3CCCCC3)o2)cc1C(F)(F)F | – | – | – | – | 139 | 1.9 |
| COc1cc(C(=O)Nc2nnc(C3CCCCC3)o2)cc(C(F)(F)F)c1 | – | – | – | – | 113 | 1.9 |
| O=C(Nc1nnc(-c2ccc3c(c2)CCCC3)o1)c1ccccc1 | – | – | – | – | 84 to 124 | 1.1 to 5.6 |
| COc1ccc(C(=O)Nc2nnc(-c3cccs3)o2)cc1 | – | 10 | – | – | 97 | – |
| CC(C)Oc1ccc(C(=O)Nc2nnc(-c3ccc4c(c3)CCCC4)o2)cc1 | – | – | – | – | 124 to 129 | 0.73 to 1.2 |
| Cc1ccc(C(=O)Nc2nnc(-c3ccc4c(c3)OCCO4)o2)cc1C | – | – | – | – | 113 | 2.6 |
| COc1ccc(C(=O)Nc2nnc(-c3ccc(F)cc3)o2)cc1 | 13 | 20 | – | – | 82 | – |
| COc1cccc(C(=O)Nc2nnc(-c3ccc4c(c3)CCCC4)o2)c1 | – | – | – | – | 111 to 124 | 0.83 to 8.1 |
| O=C(Nc1nnc(-c2ccc3c(c2)CCCC3)o1)c1cccc(F)c1 | – | – | – | – | 94 | 4.2 |
| CC(C)Oc1ccc(C(=O)Nc2nnc(-c3cccs3)o2)cc1 | – | 24 to 35 | – | – | 73 to 81 | – |
| O=C(Nc1nnc(C2CCCCC2)o1)c1cccc(C(F)(F)F)c1 | – | – | – | – | 102 | > 3.6 |
| Cc1ccc(C(=O)Nc2nnc(-c3ccc(F)cc3)o2)cc1C(F)(F)F | – | – | – | – | 133 | 1.9 |
| Cc1cc(C(=O)Nc2nnc(C3CCCCC3)o2)cc(C(F)(F)F)c1 | – | – | – | – | 125 | 2.9 |
| COc1cc(C(=O)Nc2nnc(-c3ccc4c(c3)CCCC4)o2)cc(C(F)(F)F)c1 | – | – | – | – | 121 | 1.1 |
| Cc1cc(C(=O)Nc2nnc(-c3ccc4c(c3)CCCC4)o2)cc(C(F)(F)F)c1 | – | – | – | – | 116 | 0.26 |
| O=C(Nc1nnc(-c2ccc3c(c2)OCCO3)o1)c1cccc(C(F)(F)F)c1 | – | – | – | – | 116 | 6.3 |
| O=C(Nc1nnc(C2CCCCC2)o1)c1ccc(Br)cc1 | – | – | – | – | 108 | 2.9 |
| O=C(Nc1nnc(-c2ccc3c(c2)OCCO3)o1)c1ccc(Br)cc1 | – | – | 198 | 159 | 121 | 6.8 |

The next lines start with results.

| IC50 [1] [µM] | inhibition [2] [%] | Activity [5] [%] | Activity [6] [%] | Structure (SMILES) | viability at 1 h, 30 µM [3] [%] | Ratio IC50 [4] |
| --- | --- | --- | --- | --- | --- | --- |
| 9.5 | 37 | – | – | CSc1cccc(C(=O)Nc2nnc(-c3ccc4c(c3)OCCO4)o2)c1 | 109 | – |
| 11 | 11 | – | – | O=C(Nc1nnc(C2CCCCC2)o1)c1cccc(F)c1 | 87 | – |
| – | – | 160 | 215 | O=C(Nc1nnc(-c2ccc3c(c2)CCCC3)o1)c1ccc(Br)cc1 | 113 to 115 | 2.23 to 4.5 |
| – | 35 | – | – | CC(C)Oc1ccc(C(=O)Nc2nnc(C3CCCCC3)o2)cc1 | 99 | – |
| – | 11 | – | – | O=C(Nc1nnc(-c2ccc(F)cc2)o1)c1ccc(Cl)cc1 | 84 | – |
| – | 44 | – | – | CCc1ccc(C(=O)Nc2nnc(C3CCCCC3)o2)cc1 | 119 | – |
| 16 | 1 | – | – | Cc1ccc(C(=O)Nc2nnc(C3CCCCC3)o2)cc1 | 111 | – |
| – | 14 | – | – | O=C(Nc1nnc(-c2ccc(F)cc2)o1)c1ccc(F)cc1 | 100 | – |
| – | 6 | – | – | COc1ccc(C(=O)Nc2nnc(C3CCCCC3)o2)cc1 | 82 | – |
| 11 | 35 | – | – | O=C(Nc1nnc(-c2ccc(F)cc2)o1)c1cccc(F)c1 | 104 | – |
| 16 | 38 | – | – | O=C(Nc1nnc(-c2ccc(F)cc2)o1)c1ccc(S(=O)(=O)N2CCCCC2)cc1 | 119 | – |
| – | 41 | – | – | O=C(Nc1nnc(-c2cccs2)o1)c1ccc(Br)cc1 | 110 | – |
| – | 8 | – | – | O=C(Nc1nnc(-c2ccc(F)cc2)o1)c1ccccc1 | 87 | – |
| – | – | 275 | 139 | Cc1ccc(C(=O)Nc2nnc(-c3ccc4c(c3)CCCC4)o2)cc1 | 107 to 123 | 0.79 to 7.4 |
| 14 | 10 | – | – | O=C(Nc1nnc(C2CCCCC2)o1)c1ccc(Cl)cc1 | 89 | – |
| – | 24 | – | – | O=C(Nc1nnc(-c2ccc3c(c2)OCCO3)o1)c1ccccc1 | 87 | > 1 |
| 25 | 2 | – | – | O=C(Nc1nnc(C2CCCCC2)o1)c1ccccc1 | 87 | – |
| 28 | 18 | – | – | O=C(Nc1nnc(-c2cccs2)o1)c1ccccc1 | 97 | – |
| – | 33 | – | – | O=C(Nc1nnc(-c2ccc(F)cc2)o1)c1ccc(Br)cc1 | 103 | – |
| – | 32 | – | – | CCc1ccc(C(=O)Nc2nnc(-c3ccc(F)cc3)o2)cc1 | 95 | – |
| 13 | 7 | – | – | O=C(Nc1nnc(C2CCCCC2)o1)c1ccc(F)cc1 | 95 | – |
| – | 31 to 43 | – | – | CSc1cccc(C(=O)Nc2nnc(C3CCCCC3)o2)c1 | 117 to 137 | > 4.5 |
| – | 23 | – | – | COc1cccc(C(=O)Nc2nnc(-c3ccc(F)cc3)o2)c1 | 99 | – |
| – | 34 | – | – | COc1ccc(C(=O)Nc2nnc(-c3ccc4c(c3)CCCC4)o2)cc1 | 118 to 121 | > 4.7 |
| – | 34 | – | – | CSc1cccc(C(=O)Nc2nnc(-c3cccs3)o2)c1 | 110 | – |
| – | 18 | – | – | COc1cccc(C(=O)Nc2nnc(-c3ccc4c(c3)OCCO4)o2)c1 | 103 | – |
| – | 42 | – | – | Cc1ccc(C(=O)Nc2nnc(-c3ccc(F)cc3)o2)cc1C | 95 | – |
